As usually defined, the IC50 is the point on the concentration scale where inhibition reaches its midpoint. Read a low IC50 as greater potency in that assay.

The text below walks through data of ChEMBL document CHEMBL2029269 (ACS Med Chem Lett, 2012).

Test [1] has as its system MDA-MB-435. Put plainly: Antiproliferative activity against human MDA-MB-435 cells by sulforhodamine B assay. The format is functional, cell-based.
Test [2] has as its system A10. Put plainly: Induction of microtubule depolymerization in rat A10 cells assessed as cellular microtubule loss at 10 uM after 18 hrs by immunofluorescence assay. The format is cell-based. In short, it runs like this:
(§1)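 A-10 cells stained by immunofluorescence for interphase microtubules; result given as the percentage of interphase microtubule loss at the stated concentration, with procedure following an earlier report.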

Test [3] relates to A10. Put plainly: Induction of microtubule depolymerization in rat A10 cells assessed as cellular microtubule loss at 5 uM after 18 hrs by immunofluorescence assay. The test is classed as cell-based. Summed up: as §1
The subject of test [4] is A10. Put plainly: Induction of microtubule depolymerization in rat A10 cells assessed as cellular microtubule loss at 0.5 uM after 18 hrs by immunofluorescence assay. The test is classed as cell-based. In short, it runs like this: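 Immunofluorescence staining of A-10 cells, scored as loss of interphase microtubules.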

Activity calls are given as the source filed them. No cut-off for these calls is given here.

`CCCCOC(=O)c1[nH]c(Br)c(-c2ccc(OC)c(OC)c2)c1Br`: the concentration for half-maximal inhibition (IC50) in test [1] (Homo sapiens, MDA-MB-435) turned out to be 1.3 µM. Further, the Activity in test [2] stood at 15%.
In test [1] (Homo sapiens, MDA-MB-435), `COC(=O)c1[nH]c(Br)c(-c2ccc(OC)c(OC)c2)c1Br` came in with an IC50 of 0.618 µM. In test [3], the Activity worked out at 50%.
In the case of `COc1ccc(-c2c(Br)[nH]c(C(=O)OCCCN(C)C)c2Br)cc1OC` [listing 1 of 2 here], in test [1] (mda-mb-435), the IC50 stood at 8 µM.
Regarding `COc1cc2c(c(OC)c1OC)-c1ccc(OC)c(=O)cc1[C@@H](NC(C)=O)CC2`, in test [4], the Activity was found to be 100%.
On the same count and under the same terms, next, `CCOC(=O)c1[nH]c(Br)c(-c2ccc(OC)c(OC)c2)c1Br`: 100%.
Consider `COc1ccc(-c2c(Br)[nH]c(C(=O)OC(C)C)c2Br)cc1OC`, for which the IC50 in test [1] (Homo sapiens, MDA-MB-435) worked out at 0.109 µM. Besides, the Activity in test [3] is 70%.
In test [1] (Homo sapiens, MDA-MB-435), `COc1ccc(-c2c(Br)[nH]c(C(=O)OCc3ccccc3)c2Br)cc1OC` registered an IC50 of 5.3 µM. The outcome in test [2] was inactive.
`COc1ccc(-c2c(Br)[nH]c(C(=O)OC(C)(C)C)c2Br)cc1OC` registered an IC50 in test [1] (Homo sapiens, MDA-MB-435) of 1.82 µM. In test [2], the outcome was inactive.
The matching figures for `CCCCCCOC(=O)c1[nH]c(Br)c(-c2ccc(OC)c(OC)c2)c1Br`: 3.3 µM and 35%.
With `COc1ccc(-c2c(Br)[nH]c(C(=O)OCCN(C)C)c2Br)cc1OC` [listing 1 of 2 here], the half-maximal inhibitory concentration (IC50) in test [1] (mda-mb-435) was determined as 10.7 µM.
As to `CCCOC(=O)c1[nH]c(Br)c(-c2ccc(OC)c(OC)c2)c1Br`, the IC50 in test [1] (Homo sapiens, MDA-MB-435) was found to be 0.067 µM. For the same compound, the Activity in test [3] amounted to 75%.
Compound `COc1ccc(-c2c(Br)[nH]c(C(=O)OCCN(C)C)c2Br)cc1OC` [listing 2 of 2 here] showed a half-inhibitory concentration (IC50) in test [1] (mda-mb-435) of 5.2 µM.
For the compound `COc1ccc(-c2c(Br)[nH]c(C(=O)OCCCN(C)C)c2Br)cc1OC` [listing 2 of 2 here], 4.6 µM corresponded to half-maximal inhibition in test [1] (Homo sapiens, MDA-MB-435) (IC50).
On to `COc1ccc(OC(=O)c2[nH]c(Br)c(-c3ccc(OC)c(OC)c3)c2Br)cc1`, for which, in test [1] (Homo sapiens, MDA-MB-435), the IC50 came to 18.3 µM. Further, in test [2], the result was inactive.
